# Measured values reported in PMC12853403 (ACS infectious diseases, 2025).
# Key:
# Eg.TRPMPZQ = Eg.TRPMPZQ (Echinococcus granulosus, UniProt W6UVV9); assay: Ca2+ reporter assay in HEK293 cells, Eg.TRPMPZQ; format: cell-based; conditions: EC50 at Eg.TRPMPZQ / EC50 at Sm.TRPMPZQ
# Se.TRPMPZQ = assay: Functional profiling; format: cell-based, Spirometra erinaceieuropaei
# [1] = system: E. multilocularis protoscoleces; assay: Cestode motility assay on protoscoleces; format: cell-based; conditions: Echinococcus multilocularis, read-out: EC50, motility of E. multilocularis protoscoleces
# Sm.TRPMPZQ[D1677E] = assay: Functional profiling at Sm.TRPMPZQ[D1677E] mutant; format: cell-based, Schistosoma mansoni; conditions: construct lacks the cestode-specific S1 histidine
# In short: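 Transiently transfected HEK293 cells (Lipofectamine-2000) replated after 24 h at 20,000 cells/well. 24 h later, loaded with Fluo-4 NW for 1 h at 37 °C in HBSS with 2.5 mM probenecid and 20 mM HEPES. FLIPR Ca2+ read at room temperature: 20 s baseline, then compound, then 250 s. Peak minus basal, normalized to (±)-PZQ at the same channel. Three-parameter fit, bottom fixed at 0%. EC50 mean ± SEM, n ≥ 3 transfections.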
# [2] = in humans; cited from earlier work
# [3] = cited from earlier work
# [4] = cited from earlier work; remark: listed apart in the source
compound,measurement,setting,value
O=C(C1CCCCC1)N1CC(=O)N2CCc3ccccc3[C@@H]2C1 [(R)-PZQ],difference in potency between Eg.TRPMPZQ and Sm.TRPMPZQ,Eg.TRPMPZQ,~ 4 fold
same,EC50,"Se.TRPMPZQ; read-out: EC50 at Se.TRPMPZQ, mean ± SEM",1000 ± 300 nM
same,efficacy (Bmax) at Se.TRPMPZQ,Se.TRPMPZQ; relative to (R)-PZQ at Eg.TRPMPZQ,17 ± 0.8 % of (R)-PZQ at Eg.TRPMPZQ
same,EC50,[1],7.7 ± 1.3 nM
O=C(C1CCCCC1)N1CC(=O)N2CCc3ccccc3[C@H]2C1 [(S)-PZQ],difference in potency between Eg.TRPMPZQ and Sm.TRPMPZQ,Eg.TRPMPZQ,~ 100 fold
"O=C(C1CCCCC1)N1CC(=O)N2CCc3ccccc3C2C1 (stereo not shown) [PZQ, praziquantel]",agonist character at Se.TRPMPZQ,Se.TRPMPZQ,partial agonist
same,activity at Sm.TRPMPZQ[D1677E] mutant,Sm.TRPMPZQ[D1677E],unable to be activated
same,half time,[2],2 to 3 h
O=C(C1CCCCC1)N1CC(=O)N2CCCc3ccccc3C2C1 (stereo not shown) [epsiprantel],solubility,[3],very insoluble
same,absorption from the gastrointestinal tract,[4],poorly absorbed
